ChEMBL document CHEMBL1133678, “Synthesis of new indeno[1,2-c]isoquinolines: cytotoxic non-camptothecin topoisomerase I inhibitors” (2000)

Tested on: MDA-MB-435
Experiment: Antiproliferative activity was determined for 50% growth inhibition against human breast MDA-MB-435 cell line
Format: functional
Details: Homo sapiens, MDA-MB-435
How it was run: (§1)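 Human cancer cell lines from the roughly 55-line panel. GI50 is the concentration giving 50% growth inhibition. The test range was 10^-4 to 10^-8 M. Values outside the range were set to the minimum (10^-8 M) or the maximum (10^-4 M).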

Row | SMILES | GI50 [µM]
1 | COc1cc2c3c(n(CCCNCCCO)c(=O)c2cc1OC)-c1cc2c(cc1C3=O)OCO2 | 0.47
2 | COc1cc2c3c(n(CCCNCCO)c(=O)c2cc1OC)-c1ccc2ccccc2c1C3=O | 0.42
3 | COc1cc2c3c(n(C)c(=O)c2cc1OC)-c1cc2c(cc1C3)OCO2 | > 100
4 | O=C1c2ccccc2-c2c1c1ccccc1c(=O)n2CCCBr | 21.5

Further lines, results first:

Row | GI50 [µM] | SMILES
5 | > 100 | O=C1c2cc3c(cc2-c2c1c1ccccc1c(=O)n2CCCCl)OCO3
6 | 1.25 | COc1cc2c(cc1OC)-c1c(c3cc(OC)c(OC)cc3c(=O)n1CCCNCCO)C2=O
7 | 0.97 | COc1cc2c(cc1OC)-c1c(c3ccccc3c(=O)n1CCCNCCO)C2=O.Cl
8 | 2.14 | COc1cc2c3c(n(CCCN)c(=O)c2cc1OC)-c1ccc2ccccc2c1C3=O.Cl
9 | 2.09 | COc1cc2c(cc1OC)-c1c(c3cc(OC)c(OC)cc3c(=O)n1CCCNCCCCO)C2=O.Cl
10 | 29.1 | O=C1c2ccccc2-c2c1c1ccccc1c(=O)n2O

Tested on: HCT-116
Experiment: Antiproliferative activity was determined for 50% growth inhibition against human colon HCT116 cell line
Format: functional
Details: Homo sapiens, HCT-116
How it was run: as §1

Row | SMILES | GI50 [µM]
11 | COc1cc2c3c(n(CCCNCCCO)c(=O)c2cc1OC)-c1cc2c(cc1C3=O)OCO2 | 0.04
12 | COc1cc2c3c(n(CCCNCCO)c(=O)c2cc1OC)-c1ccc2ccccc2c1C3=O | 0.18
13 | COc1cc2c3c(n(C)c(=O)c2cc1OC)-c1cc2c(cc1C3)OCO2 | 42.9
14 | O=C1c2ccccc2-c2c1c1ccccc1c(=O)n2CCCBr | 4.47

The next lines start with the values.

Row | GI50 [µM] | SMILES
15 | 74 | O=C1c2cc3c(cc2-c2c1c1ccccc1c(=O)n2CCCCl)OCO3
16 | 0.31 | COc1cc2c(cc1OC)-c1c(c3cc(OC)c(OC)cc3c(=O)n1CCCNCCO)C2=O
17 | 0.34 | COc1cc2c(cc1OC)-c1c(c3ccccc3c(=O)n1CCCNCCO)C2=O.Cl
18 | 1.73 | COc1cc2c3c(n(CCCN)c(=O)c2cc1OC)-c1ccc2ccccc2c1C3=O.Cl
19 | 0.81 | COc1cc2c(cc1OC)-c1c(c3cc(OC)c(OC)cc3c(=O)n1CCCNCCCCO)C2=O.Cl
20 | 24.3 | O=C1c2ccccc2-c2c1c1ccccc1c(=O)n2O

Tested on: Panel (Carcinoma cell lines)
Experiment: Mean graph midpoint for growth inhibition of all human cancer cell lines
Format: functional
Design: unit: µM
Details: not given
How it was run: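 Mean graph midpoint across all cell lines successfully tested in the roughly 55-line human cancer panel. Each line's GI50 is the 50% growth-inhibition concentration, tested over 10^-4 to 10^-8 M. Out-of-range values were set to 10^-8 M or 10^-4 M before averaging.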

Row | SMILES | MGM
21 | COc1cc2c3c(n(CCCNCCCO)c(=O)c2cc1OC)-c1cc2c(cc1C3=O)OCO2 | 0.2
22 | O=C1c2cc3c(cc2-c2c1c1ccccc1c(=O)n2CCCCl)OCO3 | 35.1
23 | COc1cc2c3c(n(CCCNCCO)c(=O)c2cc1OC)-c1ccc2ccccc2c1C3=O | 0.19
24 | COc1cc2c(cc1OC)-c1c(c3cc(OC)c(OC)cc3c(=O)n1CCCNCCO)C2=O | 0.51
25 | COc1cc2c(cc1OC)-c1c(c3ccccc3c(=O)n1CCCNCCO)C2=O.Cl | 0.95
26 | COc1cc2c3c(n(C)c(=O)c2cc1OC)-c1cc2c(cc1C3)OCO2 | 43.7
27 | O=C1c2ccccc2-c2c1c1ccccc1c(=O)n2CCCBr | 13.3
28 | COc1cc2c3c(n(CCCN)c(=O)c2cc1OC)-c1ccc2ccccc2c1C3=O.Cl | 3.72
29 | COc1cc2c(cc1OC)-c1c(c3cc(OC)c(OC)cc3c(=O)n1CCCNCCCCO)C2=O.Cl | 1.47
30 | O=C1c2ccccc2-c2c1c1ccccc1c(=O)n2O | 29.5

Tested on: UACC-62
Experiment: Antiproliferative activity was determined for 50% growth inhibition against human melanoma UACC-62 cell line
Format: functional
Details: Homo sapiens, UACC-62
How it was run: as §1

Row | SMILES | GI50 [µM]
31 | COc1cc2c3c(n(CCCNCCCO)c(=O)c2cc1OC)-c1cc2c(cc1C3=O)OCO2 | 0.01
32 | O=C1c2cc3c(cc2-c2c1c1ccccc1c(=O)n2CCCCl)OCO3 | 53.8
33 | COc1cc2c3c(n(CCCNCCO)c(=O)c2cc1OC)-c1ccc2ccccc2c1C3=O | 0.16
34 | COc1cc2c(cc1OC)-c1c(c3cc(OC)c(OC)cc3c(=O)n1CCCNCCO)C2=O | 0.38
35 | COc1cc2c(cc1OC)-c1c(c3ccccc3c(=O)n1CCCNCCO)C2=O.Cl | 0.63
36 | COc1cc2c3c(n(C)c(=O)c2cc1OC)-c1cc2c(cc1C3)OCO2 | 50
37 | O=C1c2ccccc2-c2c1c1ccccc1c(=O)n2CCCBr | 10.1
38 | COc1cc2c3c(n(CCCN)c(=O)c2cc1OC)-c1ccc2ccccc2c1C3=O.Cl | 17.5
39 | COc1cc2c(cc1OC)-c1c(c3cc(OC)c(OC)cc3c(=O)n1CCCNCCCCO)C2=O.Cl | 1.76
40 | O=C1c2ccccc2-c2c1c1ccccc1c(=O)n2O | 21.5

Tested on: OVCAR-3
Experiment: Antiproliferative activity was determined for 50% growth inhibition against human ovarian OVCAR-3 cell line
Format: functional
Details: not given
How it was run: as §1

Row | SMILES | GI50 [µM]
41 | COc1cc2c(cc1OC)-c1c(c3cc(OC)c(OC)cc3c(=O)n1CCCNCCO)C2=O | 11.2

Same assay, conditions: Homo sapiens, OVCAR-3

Row | SMILES | GI50 [µM]
42 | COc1cc2c3c(n(CCCNCCCO)c(=O)c2cc1OC)-c1cc2c(cc1C3=O)OCO2 | 1.19
43 | COc1cc2c3c(n(CCCNCCO)c(=O)c2cc1OC)-c1ccc2ccccc2c1C3=O | 0.27
44 | COc1cc2c3c(n(C)c(=O)c2cc1OC)-c1cc2c(cc1C3)OCO2 | > 100
45 | O=C1c2ccccc2-c2c1c1ccccc1c(=O)n2CCCBr | 23.5

Continued, values first:

Row | GI50 [µM] | SMILES
46 | 66.3 | O=C1c2cc3c(cc2-c2c1c1ccccc1c(=O)n2CCCCl)OCO3
47 | 3.64 | COc1cc2c(cc1OC)-c1c(c3ccccc3c(=O)n1CCCNCCO)C2=O.Cl
48 | 3.73 | COc1cc2c3c(n(CCCN)c(=O)c2cc1OC)-c1ccc2ccccc2c1C3=O.Cl
49 | 5.49 | COc1cc2c(cc1OC)-c1c(c3cc(OC)c(OC)cc3c(=O)n1CCCNCCCCO)C2=O.Cl
50 | 30.2 | O=C1c2ccccc2-c2c1c1ccccc1c(=O)n2O

Tested on: DU-145
Experiment: Antiproliferative activity was determined for 50% growth inhibition against human Prostate DU-145 cell line
Format: functional
Details: not given
How it was run: as §1

Row | SMILES | GI50 [µM]
51 | COc1cc2c(cc1OC)-c1c(c3cc(OC)c(OC)cc3c(=O)n1CCCNCCO)C2=O | 0.02
52 | COc1cc2c(cc1OC)-c1c(c3cc(OC)c(OC)cc3c(=O)n1CCCNCCCCO)C2=O.Cl | 0.21

Same assay, conditions: Homo sapiens, DU-145

Row | SMILES | GI50 [µM]
53 | COc1cc2c3c(n(CCCNCCCO)c(=O)c2cc1OC)-c1cc2c(cc1C3=O)OCO2 | 0.01
54 | COc1cc2c3c(n(CCCNCCO)c(=O)c2cc1OC)-c1ccc2ccccc2c1C3=O | 0.28
55 | COc1cc2c3c(n(C)c(=O)c2cc1OC)-c1cc2c(cc1C3)OCO2 | 42.5
56 | O=C1c2ccccc2-c2c1c1ccccc1c(=O)n2CCCBr | 13

Now from value to molecule:

Row | GI50 [µM] | SMILES
57 | 12.7 | O=C1c2cc3c(cc2-c2c1c1ccccc1c(=O)n2CCCCl)OCO3
58 | 0.44 | COc1cc2c(cc1OC)-c1c(c3ccccc3c(=O)n1CCCNCCO)C2=O.Cl
59 | 1.64 | COc1cc2c3c(n(CCCN)c(=O)c2cc1OC)-c1ccc2ccccc2c1C3=O.Cl
60 | 40.2 | O=C1c2ccccc2-c2c1c1ccccc1c(=O)n2O

Tested on: HOP-62
Experiment: Antiproliferative activity was determined for 50% growth inhibition against human lung HOP-62 cell line
Format: functional
Details: not given
How it was run: as §1

Row | SMILES | GI50 [µM]
61 | COc1cc2c(cc1OC)-c1c(c3cc(OC)c(OC)cc3c(=O)n1CCCNCCO)C2=O | 0.05

Same assay, conditions: Homo sapiens, HOP-62

Row | SMILES | GI50 [µM]
62 | COc1cc2c3c(n(CCCNCCCO)c(=O)c2cc1OC)-c1cc2c(cc1C3=O)OCO2 | 0.03
63 | O=C1c2cc3c(cc2-c2c1c1ccccc1c(=O)n2CCCCl)OCO3 | 13.1
64 | COc1cc2c3c(n(CCCNCCO)c(=O)c2cc1OC)-c1ccc2ccccc2c1C3=O | 0.17
65 | COc1cc2c(cc1OC)-c1c(c3ccccc3c(=O)n1CCCNCCO)C2=O.Cl | 0.62
66 | COc1cc2c3c(n(C)c(=O)c2cc1OC)-c1cc2c(cc1C3)OCO2 | 11.8
67 | O=C1c2ccccc2-c2c1c1ccccc1c(=O)n2CCCBr | 4.59
68 | COc1cc2c3c(n(CCCN)c(=O)c2cc1OC)-c1ccc2ccccc2c1C3=O.Cl | 1.89
69 | COc1cc2c(cc1OC)-c1c(c3cc(OC)c(OC)cc3c(=O)n1CCCNCCCCO)C2=O.Cl | 0.26
70 | O=C1c2ccccc2-c2c1c1ccccc1c(=O)n2O | 56.6

Tested on: SN12C
Experiment: Antiproliferative activity was determined for 50% growth inhibition against human renal SN12C cell line
Format: functional
Details: not given
How it was run: as §1

Row | SMILES | GI50 [µM]
71 | COc1cc2c(cc1OC)-c1c(c3cc(OC)c(OC)cc3c(=O)n1CCCNCCO)C2=O | 0.05
72 | COc1cc2c(cc1OC)-c1c(c3cc(OC)c(OC)cc3c(=O)n1CCCNCCCCO)C2=O.Cl | 0.28

Same assay, conditions: Homo sapiens, SN12C

Row | SMILES | GI50 [µM]
73 | COc1cc2c3c(n(CCCNCCCO)c(=O)c2cc1OC)-c1cc2c(cc1C3=O)OCO2 | 0.01
74 | O=C1c2cc3c(cc2-c2c1c1ccccc1c(=O)n2CCCCl)OCO3 | > 100
75 | COc1cc2c3c(n(CCCNCCO)c(=O)c2cc1OC)-c1ccc2ccccc2c1C3=O | 0.15
76 | COc1cc2c(cc1OC)-c1c(c3ccccc3c(=O)n1CCCNCCO)C2=O.Cl | 2.07
77 | COc1cc2c3c(n(C)c(=O)c2cc1OC)-c1cc2c(cc1C3)OCO2 | 43.6
78 | O=C1c2ccccc2-c2c1c1ccccc1c(=O)n2CCCBr | 7
79 | COc1cc2c3c(n(CCCN)c(=O)c2cc1OC)-c1ccc2ccccc2c1C3=O.Cl | 6.54
80 | O=C1c2ccccc2-c2c1c1ccccc1c(=O)n2O | 35.7

Tested on: SF-539
Experiment: Antiproliferative activity was determined for 50% growth inhibition against human CNS SF-539 cell line
Format: functional
Details: not given
How it was run: as §1

Row | SMILES | GI50 [µM]
81 | COc1cc2c(cc1OC)-c1c(c3cc(OC)c(OC)cc3c(=O)n1CCCNCCO)C2=O | 0.01
82 | COc1cc2c(cc1OC)-c1c(c3cc(OC)c(OC)cc3c(=O)n1CCCNCCCCO)C2=O.Cl | 0.59

Same assay, conditions: Homo sapiens, SF-539

Row | SMILES | GI50 [µM]
83 | COc1cc2c3c(n(CCCNCCCO)c(=O)c2cc1OC)-c1cc2c(cc1C3=O)OCO2 | 0.01
84 | O=C1c2cc3c(cc2-c2c1c1ccccc1c(=O)n2CCCCl)OCO3 | > 100
85 | COc1cc2c3c(n(CCCNCCO)c(=O)c2cc1OC)-c1ccc2ccccc2c1C3=O | 0.22
86 | COc1cc2c(cc1OC)-c1c(c3ccccc3c(=O)n1CCCNCCO)C2=O.Cl | 0.45
87 | COc1cc2c3c(n(C)c(=O)c2cc1OC)-c1cc2c(cc1C3)OCO2 | 61.2
88 | O=C1c2ccccc2-c2c1c1ccccc1c(=O)n2CCCBr | 4.61
89 | COc1cc2c3c(n(CCCN)c(=O)c2cc1OC)-c1ccc2ccccc2c1C3=O.Cl | 1.53
90 | O=C1c2ccccc2-c2c1c1ccccc1c(=O)n2O | 15.3
